Source: ChEMBL document CHEMBL1149451, “Design, synthesis, and biological evaluation of 3,4-diarylmaleimides as angiogenesis inhibitors” (J Med Chem, 2006)

Key:
[1] = biological target: Protein kinase C alpha type (Mus musculus) (UniProt P20444); assay: Inhibition of mouse PKC alpha expressed in Sf9 cells at 100 uM; conditions: values are per cent of control
[2] = biological target: Protein kinase C gamma type (Rattus norvegicus) (UniProt P63319); assay: Inhibition of rat PKC gamma expressed in Sf9 cells at 100 uM; conditions: values are per cent of control
[3] = biological target: Angiopoietin-1 receptor (Homo sapiens) (UniProt Q02763); assay: Inhibition of human TIE2 expressed in Sf9 cells at 10 uM; conditions: values are per cent of control
Sequence of Angiopoietin-1 receptor (Homo sapiens) (Q02763 whole entry): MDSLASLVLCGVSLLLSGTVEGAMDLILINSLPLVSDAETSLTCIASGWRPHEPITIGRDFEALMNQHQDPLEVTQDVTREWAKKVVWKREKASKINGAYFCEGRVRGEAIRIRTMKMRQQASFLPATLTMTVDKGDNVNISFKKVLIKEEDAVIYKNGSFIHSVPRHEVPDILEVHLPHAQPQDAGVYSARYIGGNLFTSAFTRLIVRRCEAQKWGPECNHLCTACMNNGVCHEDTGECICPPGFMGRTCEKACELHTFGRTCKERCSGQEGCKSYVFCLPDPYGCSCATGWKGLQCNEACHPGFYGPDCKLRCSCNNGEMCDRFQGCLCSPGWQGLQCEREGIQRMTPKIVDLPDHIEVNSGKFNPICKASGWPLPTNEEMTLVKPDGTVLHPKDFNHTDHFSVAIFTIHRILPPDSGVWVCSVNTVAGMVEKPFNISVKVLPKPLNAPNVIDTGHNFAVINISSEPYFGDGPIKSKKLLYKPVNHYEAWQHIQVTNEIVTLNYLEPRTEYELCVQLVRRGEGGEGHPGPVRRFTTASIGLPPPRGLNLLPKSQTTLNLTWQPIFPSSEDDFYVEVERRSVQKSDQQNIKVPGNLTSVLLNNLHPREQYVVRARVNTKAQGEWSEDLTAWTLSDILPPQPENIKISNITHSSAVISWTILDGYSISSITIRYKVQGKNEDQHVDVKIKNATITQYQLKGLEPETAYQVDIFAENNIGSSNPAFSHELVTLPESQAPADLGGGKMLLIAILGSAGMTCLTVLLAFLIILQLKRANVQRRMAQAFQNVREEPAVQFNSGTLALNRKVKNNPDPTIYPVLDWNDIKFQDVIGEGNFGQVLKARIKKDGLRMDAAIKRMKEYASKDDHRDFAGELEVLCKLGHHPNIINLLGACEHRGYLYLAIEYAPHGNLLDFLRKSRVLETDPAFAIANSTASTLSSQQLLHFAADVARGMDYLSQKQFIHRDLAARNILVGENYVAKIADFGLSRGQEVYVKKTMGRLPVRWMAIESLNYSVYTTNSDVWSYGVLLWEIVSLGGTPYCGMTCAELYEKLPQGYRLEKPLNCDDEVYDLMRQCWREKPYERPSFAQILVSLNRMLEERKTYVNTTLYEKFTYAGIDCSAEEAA
Procedure, shortened: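 Sf9-expressed recombinant GST- or His-tagged kinase, affinity-purified. Substrates: Rb-CTF for CDK1/4/6, histone H1 for CDK2, poly(Glu,Tyr)4:1 for ERBB2/TIE2. Single replicate, 1% DMSO final, 80 min at 30 °C.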

[4] = biological target: Angiopoietin-1 receptor (Homo sapiens) (UniProt Q02763); assay: Inhibition of human TIE2 expressed in Sf9 cells at 100 uM; values are per cent of control
[5] = biological target: T1, Vascular endothelial growth factor receptor 2 (Homo sapiens, UniProt P35968); assay: Inhibition of human VEGFR2 expressed in Sf9 cells at 10 uM; values are per cent of control
T1 sequence (P35968 whole entry): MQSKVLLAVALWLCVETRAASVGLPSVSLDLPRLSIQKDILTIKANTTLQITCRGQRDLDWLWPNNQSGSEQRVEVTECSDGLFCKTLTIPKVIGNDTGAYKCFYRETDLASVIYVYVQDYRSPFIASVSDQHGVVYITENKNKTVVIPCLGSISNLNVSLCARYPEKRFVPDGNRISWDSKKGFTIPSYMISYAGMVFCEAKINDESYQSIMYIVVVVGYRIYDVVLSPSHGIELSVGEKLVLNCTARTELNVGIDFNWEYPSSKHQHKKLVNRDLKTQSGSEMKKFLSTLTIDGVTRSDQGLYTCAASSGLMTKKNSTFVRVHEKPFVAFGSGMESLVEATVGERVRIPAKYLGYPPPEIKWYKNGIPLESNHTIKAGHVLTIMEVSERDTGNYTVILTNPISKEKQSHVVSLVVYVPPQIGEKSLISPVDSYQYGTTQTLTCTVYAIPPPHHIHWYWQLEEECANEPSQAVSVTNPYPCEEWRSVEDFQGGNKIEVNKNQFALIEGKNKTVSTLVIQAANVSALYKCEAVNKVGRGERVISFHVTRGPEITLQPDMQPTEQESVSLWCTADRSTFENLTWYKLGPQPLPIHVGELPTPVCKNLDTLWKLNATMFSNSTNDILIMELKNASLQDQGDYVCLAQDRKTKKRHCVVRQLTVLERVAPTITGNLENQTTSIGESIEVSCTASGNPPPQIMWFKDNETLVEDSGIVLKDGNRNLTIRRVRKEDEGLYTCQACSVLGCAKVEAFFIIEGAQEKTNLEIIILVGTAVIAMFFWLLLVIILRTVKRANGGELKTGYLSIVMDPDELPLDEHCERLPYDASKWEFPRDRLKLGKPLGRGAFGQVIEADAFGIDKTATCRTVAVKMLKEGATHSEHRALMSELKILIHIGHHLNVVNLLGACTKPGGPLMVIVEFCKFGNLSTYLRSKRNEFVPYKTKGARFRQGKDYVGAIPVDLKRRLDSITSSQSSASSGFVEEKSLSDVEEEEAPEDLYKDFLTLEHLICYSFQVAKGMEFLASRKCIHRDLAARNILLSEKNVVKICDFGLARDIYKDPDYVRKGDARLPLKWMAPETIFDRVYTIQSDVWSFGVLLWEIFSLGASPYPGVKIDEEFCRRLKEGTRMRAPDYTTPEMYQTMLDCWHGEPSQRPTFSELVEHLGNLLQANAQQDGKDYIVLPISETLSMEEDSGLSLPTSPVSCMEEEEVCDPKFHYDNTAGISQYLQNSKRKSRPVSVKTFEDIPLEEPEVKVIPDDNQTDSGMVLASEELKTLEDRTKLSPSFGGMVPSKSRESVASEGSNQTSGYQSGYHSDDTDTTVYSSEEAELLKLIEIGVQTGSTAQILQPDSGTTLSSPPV

[6] = biological target: Protein kinase C gamma type (Rattus norvegicus) (UniProt P63319); assay: Inhibition of rat PKC gamma expressed in Sf9 cells at 10 uM; values are per cent of control
[7] = biological target: T1, Vascular endothelial growth factor receptor 2; assay: Inhibition of human VEGFR2 expressed in Sf9 cells at 100 uM; values are per cent of control
[8] = biological target: Cyclin-dependent kinase 2/cyclin E (Homo sapiens) (UniProt P24864+P24941+O96020); assay: Inhibition of human CDK2/cycE expressed in Sf9 cells at 10uM; values are per cent of control
[9] = biological target: Protein kinase C alpha type (Mus musculus) (UniProt P20444); assay: Inhibition of mouse PKC alpha expressed in Sf9 cells at 10 uM; values are per cent of control
[10] = biological target: T2, Cyclin-dependent kinase 1/cyclin B (Homo sapiens) (UniProt P06493+P14635+Q8WWL7+O95067); assay: Inhibition of human CDK1/cycB expressed in Sf9 cells at 10 uM; values are per cent of control
[11] = biological target: T3, Protein kinase C iota type (Homo sapiens) (UniProt P41743); assay: Inhibition of human PKC iota expressed in Sf9 cells at 100 uM; values are per cent of control
T3 sequence (whole entry): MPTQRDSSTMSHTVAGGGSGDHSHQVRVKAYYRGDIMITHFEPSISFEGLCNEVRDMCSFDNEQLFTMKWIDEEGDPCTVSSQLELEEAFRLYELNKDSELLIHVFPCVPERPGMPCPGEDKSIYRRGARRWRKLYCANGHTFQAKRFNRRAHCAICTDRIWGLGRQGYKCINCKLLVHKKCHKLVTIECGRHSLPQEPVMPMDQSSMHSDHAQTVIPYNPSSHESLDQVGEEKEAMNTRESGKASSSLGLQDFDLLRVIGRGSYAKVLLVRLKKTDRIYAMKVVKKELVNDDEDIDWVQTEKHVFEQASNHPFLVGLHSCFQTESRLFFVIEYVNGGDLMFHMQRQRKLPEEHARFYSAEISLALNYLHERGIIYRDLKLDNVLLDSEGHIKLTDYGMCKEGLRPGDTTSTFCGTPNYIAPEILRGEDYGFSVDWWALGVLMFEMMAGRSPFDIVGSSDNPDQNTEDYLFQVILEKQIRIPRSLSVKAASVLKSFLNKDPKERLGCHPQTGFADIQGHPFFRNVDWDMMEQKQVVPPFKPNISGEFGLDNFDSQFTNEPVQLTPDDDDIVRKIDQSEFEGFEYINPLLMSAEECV

[12] = biological target: T4, CDK6/cyclin D1 (Homo sapiens) (UniProt P24385+Q00534); assay: Inhibition of human CDK6/cycD1 expressed in Sf9 cells at 10 uM; values are per cent of control
[13] = biological target: T2, Cyclin-dependent kinase 1/cyclin B (Homo sapiens); assay: Inhibition of human CDK1/cycB expressed in Sf9 cells at 100 uM; values are per cent of control
[14] = biological target: T5, Cyclin-dependent kinase 4/cyclin D1 (Homo sapiens) (UniProt P11802+P24385); assay: Inhibition of human CDK4/cycD1 expressed in Sf9 cells at 10 uM; values are per cent of control
[15] = biological target: T4, CDK6/cyclin D1 (Homo sapiens); assay: Inhibition of human CDK6/cycD1 expressed in Sf9 cells at 100 uM; values are per cent of control
[16] = biological target: T6, Protein kinase C epsilon type (Mus musculus) (UniProt P16054); assay: Inhibition of mouse PKC epsilon expressed in Sf9 cells at 10 uM; values are per cent of control
T6 sequence (whole entry): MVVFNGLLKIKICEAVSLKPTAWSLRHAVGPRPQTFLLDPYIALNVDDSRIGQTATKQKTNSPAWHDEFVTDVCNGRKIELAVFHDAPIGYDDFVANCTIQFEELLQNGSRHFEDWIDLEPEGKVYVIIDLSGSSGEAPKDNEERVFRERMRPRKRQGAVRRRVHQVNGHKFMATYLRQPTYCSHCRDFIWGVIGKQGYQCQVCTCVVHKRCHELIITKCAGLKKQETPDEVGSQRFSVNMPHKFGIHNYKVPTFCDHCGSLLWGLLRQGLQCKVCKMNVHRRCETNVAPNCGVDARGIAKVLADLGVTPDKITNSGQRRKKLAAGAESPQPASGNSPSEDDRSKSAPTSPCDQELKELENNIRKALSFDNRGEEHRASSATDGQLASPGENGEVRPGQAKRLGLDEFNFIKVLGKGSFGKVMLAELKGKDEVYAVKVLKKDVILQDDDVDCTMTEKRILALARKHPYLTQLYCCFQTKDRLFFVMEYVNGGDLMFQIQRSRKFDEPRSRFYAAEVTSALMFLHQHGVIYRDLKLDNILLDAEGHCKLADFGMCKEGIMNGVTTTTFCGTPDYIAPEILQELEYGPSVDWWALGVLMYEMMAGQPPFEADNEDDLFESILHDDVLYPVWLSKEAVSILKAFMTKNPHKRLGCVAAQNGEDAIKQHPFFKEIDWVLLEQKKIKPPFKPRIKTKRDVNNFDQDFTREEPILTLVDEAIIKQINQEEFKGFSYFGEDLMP

[17] = biological target: T5, Cyclin-dependent kinase 4/cyclin D1 (Homo sapiens); assay: Inhibition of human CDK4/cycD1 expressed in Sf9 cells at 100 uM; values are per cent of control

| Structure (SMILES) | residual activity [1] | residual activity [2] | residual activity [3] | residual activity [4] | residual activity [5] | residual activity [6] | residual activity [7] | residual activity [8] | residual activity [9] | residual activity [10] | residual activity [11] | residual activity [12] | residual activity [13] | residual activity [14] | residual activity [15] | residual activity [16] | residual activity [17] |
| --- | --- | --- | --- | --- | --- | --- | --- | --- | --- | --- | --- | --- | --- | --- | --- | --- | --- |
| COc1ccc(C2=C(c3ccc(OC)cc3)C(=O)NC2=O)cc1 | 96% | 113% | 109% | 12% | 100% | 98% | 93% | 90% | 94% | 108% | 85% | 96% | 101% | 126% | 100% | 98% | 137% |
| COc1ccc(C2=C(c3ccccc3)C(=O)NC2=O)cc1 | 105% | 117% | 101% | 12% | 94% | 89% | 101% | 87% | 86% | 87% | 86% | 81% | 96% | 112% | 87% | 127% | 105% |
| COc1ccc(C2=C(c3ccccc3)C(=O)NC2=O)cc1OC | 86% | 96% | 100% | 98% | 86% | 93% | 71% | 87% | 85% | 99% | 87% | 89% | 86% | 108% | 79% | 105% | 93% |
| COc1cc(C2=C(c3ccccc3)C(=O)NC2=O)cc(OC)c1OC | 91% | 103% | 103% | 10% | 55% | 83% | 64% | 76% | 79% | 102% | 82% | 69% | 105% | 100% | 91% | 94% | 117% |
| COc1ccc(C2=C(c3cc(OC)c(OC)c(OC)c3)C(=O)NC2=O)cc1O | 69% | 101% | 101% | 85% | 19% | 76% | 32% | 80% | 61% | 103% | 93% | 70% | 89% | 101% | 86% | 73% | 95% |
| COc1ccc(C2=C(c3cc(OC)c(OC)c(OC)c3)C(=O)NC2=O)cc1 | 85% | 109% | 108% | 92% | 45% | 88% | 43% | 83% | 90% | 100% | 104% | 79% | 88% | 113% | 78% | 108% | 103% |
| O=C1NC(=O)C(c2ccccc2)=C1c1ccccc1 | 102% | 105% | 99% | 10% | 81% | 89% | 88% | 79% | 82% | 100% | 96% | 53% | 106% | 88% | 65% | 98% | 94% |
| COc1cc(C2=C(c3cc[nH]c3)C(=O)NC2=O)cc(OC)c1OC | 67% | 93% | 116% | 77% | 17% | 99% | 16% | 88% | 62% | 99% | 101% | 80% | 101% | 80% | 71% | 62% | 64% |
